What was measured:
Glutamate NMDA receptor [1] = assay: Displacement of [3H]MK-801 from rat brain NMDA receptor
How it was run: (§1)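 [³H]MK-801 at 5 nM is bound to rat brain membranes, with the co-agonists glutamic acid and glycine added. Incubation lasts 2 h, close to equilibrium. Nonspecific binding is binding to closed channels: no glutamate or glycine, with D-APV and 5,7-DCKA added. The standard buffer is 50 mM Tris, switched to 10 mM Tris for buffer-sensitive inhibition. Replicate counts are given per value.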

Glutamate NMDA receptor [2] = assay: Displacement of [3H]MK-801 from NMDA receptor in rat brain in presence of 100 uM spermine; format: tissue-based; how it was run: as §1
Glutamate NMDA receptor [3] = assay: Displacement of [3H]MK801 from rat brain NMDA receptor in presence of 30 uM spermine; how it was run: as §1
Glutamate NMDA receptor [4] = assay: Stimulation of [3H]MK-801 binding to rat brain NMDA receptor; how it was run: as §1

IC50 (Glutamate NMDA receptor [1]) [µM]	spermine attenuation ratio (Glutamate NMDA receptor [2])	spermine attenuation ratio (Glutamate NMDA receptor [3])	EC50 (Glutamate NMDA receptor [4]) [µM]	SMILES
1.62	3.9			Cc1cc(CCCCN)sc1CCCCCCCCN
3.23	2.67			CCc1cc(CCCCN)sc1CCCCCCCCN
0.54	8.84	15.1		NCCCCCCCCc1ccc(CCCCN)s1
9.62		1.66		NCCCCc1ccc(CCCCN(CC[C@@H](N)Cc2ccccc2)Cc2ccccc2)s1
0.63	9.07			NCCCCCCCCc1ccc(CC2CCNCC2)s1
5.28	6.94			NCCCCCCCCCCCCCCN
2.48	8.58			CNCCCCCCCCc1ccc(CC2CCNCC2)s1
6.73	5.38			NCCCCC#CCCCCCCCCN
0.87	7.95			NCCCCCCCCc1ccc(CCCCN)cc1
1.08	4.07			Cc1cc(CCCCCCCCN)sc1CCCCN
15.2	7.67			CN(C)CCCCCCCCc1ccc(CC2CCNCC2)s1
1.76		16.8		NCCCCc1ccc(Cc2ccc(CCCCN)s2)s1
1.04		23.4		N=C(N)NCCCCCCc1ccc(CCNC(=N)N)s1
0.31		6.29		N=C(N)NCCCCCCCCc1ccc(CCCNC(=N)N)s1
0.77		3.95		N=C(N)NCCCCCCCCc1ccc(CCCCNC(=N)N)s1
5.3	7.7			CNCCCCCCCCc1ccc(CCCCNC)s1
358	2.79			CN(C)CCCCCCCCc1ccc(CCCCN(C)C)s1
114	2.98			CCCNCCCCCCCCc1ccc(CCCCNCCC)s1

IC50 (Glutamate NMDA receptor [1]) [µM]	spermine attenuation ratio (Glutamate NMDA receptor [2])	spermine attenuation ratio (Glutamate NMDA receptor [3])	EC50 (Glutamate NMDA receptor [4]) [µM]	SMILES
13.3	6.57			C=CCNCCCCCCCCc1ccc(CCCCNCC=C)s1
8.67	0.98			c1ccc(CNCCCCCCCCc2ccc(CCCCNCc3ccccc3)s2)cc1
4.2		16.8		NCCCCc1ccc(CCOCCOCCN)s1
111		5.48		NCCCCc1ccc(CCNC(=O)CNC(=O)CN)s1
5.2		29		NCCCCc1ccc(CCCCNCCCN)s1
282			1.9	NCCCCc1ccc(CCNCCNCCN)s1
2.21		65.4		CC(N)CC(=O)NCCCCc1ccc(CCCCN)s1 (stereo unspecified)
24.7		10.3		CC(CN)C(=O)NCCCCc1ccc(CCCCN)s1 (stereo unspecified)
11.7		10.1		NCCCCc1ccc(CCCCNC(=O)C(CN)c2ccccc2)s1 (stereo unspecified)
13.4		1.71		NCCCCc1ccc(CCCCN(Cc2ccccc2)C(=O)C[C@@H](N)Cc2ccccc2)s1
6.81		15		NCCCCc1ccc(CCCCNC(=O)CC(N)c2ccccc2)s1 (stereo unspecified)
5.47		9.57		NCCCCCCCCc1ccc(CCCN)s1
1.19		51.4		NCCCCc1ccc(CCCCNC(=O)CCN)s1
53		75		NCCCCCCCCNC(=O)CCN
1.13	2.96			NCCCCCCCCc1ccc(Cc2ccccc2CN)s1
0.74		7.47		N=C(N)NCCCCCCCc1ccc(CCCNC(=N)N)s1
7.05		34.6		NCCCCCCCCCCCCN
